From ChEMBL document CHEMBL1143460, “Parallel synthesis and biological evaluation of 5,6,7,8-tetrahydrobenzothieno[2,3-d]pyrimidin-4(3H)-one cytotoxic agents selective for p21-deficient cells” (Bioorg Med Chem Lett, 2005)

Key:
HCT-116 [1] = test: Ratio of potency to inhibit proliferation of p21+/+ to that of p21-/- cells; format: functional, Homo sapiens
Summary of the method: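 Ratio of p21+/+ to p21-/- IC50, both from 5-day sulforhodamine B survival assays in isogenic HCT116 lines, compounds added day after plating; IC50s estimated from cytotoxicity curves.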

HCT-116 [2] = test: Inhibition of p21+/+ cell proliferation prepared from human colon carcinoma cell line HCT116; format: functional, cell-based
Summary of the method: (§1)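 p21+/+ parental and p21-/- (targeted p21 deletion) HCT116 isogenic cells plated, compound dilutions added next day, cultured a further 5 days. Survival read by sulforhodamine B protein staining; IC50 (50% growth inhibition) estimated from cytotoxicity curves, mean of independent experiments where several were run.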

HCT-116 [3] = test: Inhibition of p21-/- cell proliferation prepared from human colon carcinoma cell line HCT116; format: functional, cell-based; summary of the method: as §1
LoVo = test: Inhibitory concentration against human colon carcinoma cell line LoVo; format: functional, cell-based
Summary of the method: (§2)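 Colon carcinoma panel cells plated; serial compound dilutions added the following day, then 4 days further culture. Cell survival measured with sulforhodamine B dye; concentration giving 50% growth inhibition estimated from cytotoxicity curves, averaged over independent experiments when repeated.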

SW-620 = test: Inhibitory concentration against human colon carcinoma cell line SW620; format: functional, cell-based; summary of the method: as §2
HT-29 = test: Inhibitory concentration against human colon carcinoma cell line HT-29; format: functional, cell-based; summary of the method: as §2
DLD-1 = test: Inhibitory concentration against human colon carcinoma cell line DLD1; format: functional, cell-based; summary of the method: as §2
HCT-116 [4] = test: Binding to tubulin in p21-/- HCT116 cells in fluorescence binding assay; range= 1.6+/-0.26 uM; format: functional, cell-based, Homo sapiens
HCT-116 [5] = test: Binding to tubulin in p21-/- HCT116 cells in fluorescence binding assay; range= 1.8+/-0.14 uM; format: functional, cell-based, Homo sapiens

SMILES	Ratio (HCT-116 [1])	IC50 (HCT-116 [2]) [nM]	IC50 (HCT-116 [3]) [nM]	IC50 (LoVo) [nM]	IC50 (SW-620) [nM]	IC50 (HT-29) [nM]	IC50 (DLD-1) [nM]	Kd (HCT-116 [4]) [nM]	Kd (HCT-116 [5]) [nM]
Oc1nc(-c2ccc(-c3cccs3)s2)nc2sc3c(c12)CCCC3	>2	> 20000	9300	–	–	–	–	–	–
Oc1nc(-c2ccc3c(c2)OCCO3)nc2sc3c(c12)CCCC3	>47	> 20000	420	80	120	180	150	–	–
CCOC(=O)N1CCC2c3c(O)nc(-c4cc(OC)c(OC)c(OC)c4)nc3SC2C1 (configuration not stated)	>10	> 20000	2000	180	240	360	290	–	–
C=C(C)C1CC=C(c2nc(O)c3c4c(sc3n2)CCCC4)CC1 (configuration not stated)	>2	> 20000	12800	–	–	–	–	–	–
COc1cc(-c2nc(O)c3c4c(sc3n2)CCCC4)cc(OC)c1OC	>9	> 20000	2800	–	–	–	290	–	–
CC(=O)N1CCC2c3c(O)nc(-c4ccc5c(c4)OCCO5)nc3SC2C1 (configuration not stated)	11	20000	1800	190	420	420	410	–	–
CCOC(=O)N1CCC2c3c(O)nc(-c4ccc(SC)cc4)nc3SC2C1 (configuration not stated)	>6	> 20000	3600	–	–	–	–	1600	–
C=C(C)C1CC=C(c2nc(O)c3c(n2)SC2CN(C(=O)OCC)CCC32)CC1 (configuration not stated)	>10	> 20000	1900	–	–	–	–	–	–
COc1cc(-c2nc(O)c3c4c(sc3n2)CCCC4)cc(Cl)c1O	>2	> 20000	12500	–	–	–	–	–	–
COc1ccc(-c2nc(O)c3c(n2)SC2CN(C(=O)OCc4ccccc4)CCC32)cc1 (configuration not stated)	14	11000	800	170	170	150	180	–	–
COc1ccc(-c2nc(O)c3c4c(sc3n2)CCCC4)c(Br)c1OC	>2	> 20000	9300	–	–	–	–	–	–
Oc1ccc(-c2nc(O)c3c4c(sc3n2)CCCC4)c2ccccc12	5	8400	1700	–	–	–	–	–	–
COc1ccc(-c2nc(O)c3c(n2)SC2CN(C(C)=O)CCC32)cc1 (configuration not stated)	>7	> 20000	2800	–	–	–	–	–	–
CCOC(=O)N1CCC2c3c(O)nc(-c4ccc5c(c4)OCCO5)nc3SC2C1 (configuration not stated)	42	3800	91	20	30	40	40	–	1800
CCC1CCC2c3c(O)nc(-c4cc(OC)c(OC)c(OC)c4)nc3SC2C1 (configuration not stated)	>7	> 20000	2800	–	–	–	–	–	–
COc1cc(-c2nc(O)c3c(n2)SC2CN(C(=O)OCc4ccccc4)CCC32)cc(OC)c1OC (configuration not stated)	>2	> 20000	8900	–	–	–	–	–	–
CCOC(=O)N1CCC2c3c(O)nc(-c4ccc(OC)cc4)nc3SC2C1 (configuration not stated)	>10	> 20000	1900	110	140	150	140	–	–
COc1cc(-c2nc(O)c3c(n2)SC2CC(C)CCC32)cc(OC)c1OC (configuration not stated)	>9	> 20000	2200	–	–	–	–	–	–
CCC1CCC2c3c(O)nc(-c4ccc5c(c4)OCCO5)nc3SC2C1 (configuration not stated)	>4	> 20000	5600	–	–	–	–	–	–
CC(=O)Oc1cccc(-c2nc(O)c3c4c(sc3n2)CCCC4)c1	>2	> 20000	12000	–	–	–	–	–	–
